Shown are actives, neighbours in structure and some others; about 1.8% of the full set was active somewhere.
FLuc act counter: FLuc activators, initial screening, artefact control for FLuc-dependent activation tests, biochemical, ATPlite luminescence. Luciferin 4-monooxygenase (Photinus pyralis), P08659. ATPlite luciferase biochemical, 10 min; 0 = ATP-free wells, 1 = DMSO control. activation factor at 10 µM. 200,000 tested, under 10 active;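 active = luciferase activation factor, scaled between plate controls, of at least 2 with compound at 10 µM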
Target sequence (P08659 whole entry, looked up): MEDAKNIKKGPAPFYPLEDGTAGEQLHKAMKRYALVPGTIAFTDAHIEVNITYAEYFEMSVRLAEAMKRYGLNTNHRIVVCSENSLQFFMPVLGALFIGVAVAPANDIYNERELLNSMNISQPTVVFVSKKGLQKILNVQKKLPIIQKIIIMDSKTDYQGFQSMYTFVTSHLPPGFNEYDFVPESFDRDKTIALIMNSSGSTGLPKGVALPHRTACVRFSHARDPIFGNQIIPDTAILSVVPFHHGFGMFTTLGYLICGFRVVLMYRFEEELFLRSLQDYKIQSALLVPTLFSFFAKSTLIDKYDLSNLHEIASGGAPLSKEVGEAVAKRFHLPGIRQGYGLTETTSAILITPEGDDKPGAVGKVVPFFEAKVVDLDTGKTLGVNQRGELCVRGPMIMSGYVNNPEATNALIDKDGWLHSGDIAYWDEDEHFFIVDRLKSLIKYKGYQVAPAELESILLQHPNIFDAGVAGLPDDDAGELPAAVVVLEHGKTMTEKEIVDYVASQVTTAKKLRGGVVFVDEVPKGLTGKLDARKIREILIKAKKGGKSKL
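System: cell-free luciferase reagent; medium: PBS as buffer for the ATP substrate; doses: test compounds dosed from 2 mM stocks in 100% DMSO; incubation: 10 min, room temperature; measured by: luminescence from luciferase reaction; read-out: luciferase activation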
MIN6 prolif: inducers of MIN6 beta-cell proliferation, primary screen, ATP luminescence, uHTS; MIN6 cells proliferation, ATPlite luminescence, 48 h; cells starved in 0.2% serum; 100% = growth in 10% serum; proliferation, % at 10 µM; 0.29% of 330,000 active; AID 2380, 2010;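 active = compounds whose signal lies at least 3.5 SD above the mean of all wells on their plate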;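 also: 0% = DMSO-treated cells in low-serum medium and 100% = 10% serum control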
FLuc inh counter: firefly luciferase enzyme inhibitors, primary screen, artefact control for luciferase-based inhibitor screens, biochemical, luminescence, ATPLite; 10 min; inhibition, % at 10 µM; 1.5% of 200,000 active;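 active = inhibition above about 50% when tested at 10 µM, limit read from the data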
PPC-1+TRAIL kill: compounds killing PPC-1 cancer cells with TRAIL present, primary screen, TRAIL potentiator project, ATPLite luminescence, uHTS. PPC-1 cells + TRAIL, ATPLite viability luminescence. cell killing (% activity), % at 4 µM or 5 µM. 0.41% of 220,000 active. AID 1443, 2008;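 active = cell killing above 50% in the first pass at 4 µM, then a duplicate retest at 5 µM averaging 50% or more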;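 also: plate controls were cells with TRAIL plus DMSO for no effect and medium-only wells lacking cells for full effect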
hiPSC survival: enhancers of single-cell hiPSC survival, primary screen, ATPlite luminescence; 0.044% of 360,000 active; 100% = ROCK inhibitor wells, 0% = DMSO; survival enhancement, % at 20 µM; in the data active = survival enhancement above about 18%;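 also: cells exposed to compounds for 16 hours before the ATP read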
TRAIL sens C8: viability loss with TRAIL in NB7+C8 cells, primary screen, TRAIL sensitizer project, cell-based, ATPlite luminescence; inhibition (viability loss, TRAIL sensitization), % at 10 µM; 1% of 360,000 active; AID 624354, 2012;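 active = compounds causing at least 50% loss of cell viability in the single-dose screen, relative to plate controls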
Numbers without * were called inactive.

For C/C(=N\Nc1nncc2ccccc12)c1ccc(O)cc1 the results were MIN6 prolif -6, hiPSC survival -1 and TRAIL sens C8 60*.
COC(=O)[C@@]1(Cc2ccc(F)cc2)[C@H]2c3cc(C(=O)N4CCCC4)n(CCCNc4ncc(C(F)(F)F)cc4Cl)c3C[C@H]2CN1C(=O)c1ccccc1 was read as MIN6 prolif -8, hiPSC survival -2 and TRAIL sens C8 29.
For O=C(Nc1cccc(C(F)(F)F)c1)c1csc([C@@H]2O[C@H](CO)[C@@H](O)[C@H]2O)n1 the results were hiPSC survival 3 and TRAIL sens C8 -6.
`CCOC(=O)[C@]12Cc3c(cc(OC)c(OC)c3OC)[C@H]1N(C1CCCCC1)C(=O)c1cc(OC)ccc12` gave hiPSC survival -1 and TRAIL sens C8 67*.
COc1ccc(C(=O)Nc2ccccc2C(=O)NC(Cc2ccc(O)cc2)C(=O)NNC(=O)c2ccncc2)cc1 (centres undefined) was read as FLuc act counter 0.7, MIN6 prolif -2, FLuc inh counter 25, PPC-1+TRAIL kill 16, hiPSC survival -1 and TRAIL sens C8 9.
O=C(c1ccoc1)N1CCN(c2cc(-c3ccccc3)nc3cc(-c4ccccc4)nn23)CC1 was read as hiPSC survival 1 and TRAIL sens C8 43.
Screening COc1ccc(S(=O)(=O)N2CCc3ccccc32)cc1C(=O)NC1(C)CCS(=O)(=O)C1 (centres undefined) returned MIN6 prolif -1, hiPSC survival 2 and TRAIL sens C8 -13.
COc1ccc(-c2ccc3sc4ccccc4c(=O)c3c2)cn1 was read as MIN6 prolif -4, hiPSC survival -4 and TRAIL sens C8 66*.
Screening O=C(Nc1ccc2c(c1)OCCO2)c1ccc(Cl)cc1 returned MIN6 prolif -4, hiPSC survival -1 and TRAIL sens C8 59*.
For CCOc1cnn(-c2ccccc2)c(=O)c1Cl the results were MIN6 prolif -7, hiPSC survival 58* and TRAIL sens C8 0.
For O=S(=O)(c1ccccc1)c1nnn2c1nc(NC1CCN(Cc3ccccc3)CC1)c1ccccc12 the results were MIN6 prolif -8, hiPSC survival -1 and TRAIL sens C8 76*.
For Nc1ccc2ncccc2c1 the results were FLuc act counter 1, MIN6 prolif -1, FLuc inh counter 2, PPC-1+TRAIL kill 14, hiPSC survival 1 and TRAIL sens C8 -9.
`Cc1c(P(=S)(c2ccccc2)c2ccccc2)[n+]2ccccc2n1CCc1ccccc1` gave hiPSC survival -4 and TRAIL sens C8 53*.
Screening Cc1ccc(NC(=O)c2cc(C)n(-c3cccc(C)c3)c2C)cc1 returned FLuc act counter 0.3, MIN6 prolif -5, FLuc inh counter 74*, PPC-1+TRAIL kill 20, hiPSC survival -3 and TRAIL sens C8 30.
O=C1N/C(=N/O)S/C1=C/c1cccc([N+](=O)[O-])c1 was read as FLuc act counter 1, MIN6 prolif 0, FLuc inh counter 5, PPC-1+TRAIL kill 23, hiPSC survival -1 and TRAIL sens C8 4.
For Cc1cc(C)n(-c2ncccc2[N+](=O)[O-])n1 the results were MIN6 prolif -1, PPC-1+TRAIL kill 7, hiPSC survival 3 and TRAIL sens C8 -6.
`C(=N\Nc1ncnc2ccccc12)/c1ccccc1` gave FLuc act counter 0.3, MIN6 prolif -5, FLuc inh counter 74*, PPC-1+TRAIL kill 33, hiPSC survival -1 and TRAIL sens C8 25.
`O=C(CNC(=O)c1ccccc1)N/N=C/c1cc(Br)ccc1O` gave FLuc act counter 1, MIN6 prolif -2, FLuc inh counter -4, PPC-1+TRAIL kill 39, hiPSC survival 1 and TRAIL sens C8 44.
For N/C(=N\OC(=O)c1ccccc1Cl)c1cccc([N+](=O)[O-])c1 the results were MIN6 prolif -1, hiPSC survival -1 and TRAIL sens C8 15.
Cc1ccc2sc(NC(=O)c3cccc(N4C(=O)CCC4=O)c3)nc2c1C was read as MIN6 prolif 0, hiPSC survival 0 and TRAIL sens C8 17.
CC[C@H](C)C1OC(=O)[C@@H](C)[C@@H](CC)NC(=O)[C@H](C)N(C)C(=O)C(C)(C)C(=O)C(C)NC(=O)[C@H](Cc2ccc(OC)cc2)N(C)C(=O)[C@H](C(C)C)N(C)C(=O)CNC(=O)[C@H](CC(C)C)N(C)C(=O)CNC1=O (some centres undefined) was read as hiPSC survival -5 and TRAIL sens C8 55*.
For Cc1cc(/C=C\c2ccc3cc(N(C)C)ccc3[n+]2C)c(C)n1-c1ccccc1 the results were MIN6 prolif -8, hiPSC survival -5 and TRAIL sens C8 60*.
Screening CCCCn1c2c(c(=N)c3c1CCC3)CCC2 returned FLuc act counter 1, MIN6 prolif -6, FLuc inh counter 1, PPC-1+TRAIL kill -3, hiPSC survival -5 and TRAIL sens C8 12.
For COc1ccccc1C/C(N)=N/OC(=O)c1cccc([N+](=O)[O-])c1 the results were FLuc act counter 1, MIN6 prolif -2, FLuc inh counter -1, PPC-1+TRAIL kill 15, hiPSC survival -1 and TRAIL sens C8 76*.
C=C1CC(Cn2cc(Br)c(=O)[nH]c2=O)(c2ccc(-c3ccccc3)cc2)OC1=O (centres undefined) was read as hiPSC survival -3 and TRAIL sens C8 94*.
Cc1cc(C)cc(N2C(N)=NC(N)=NC2c2ccccc2F)c1 (centres undefined) was read as MIN6 prolif 0, hiPSC survival -1 and TRAIL sens C8 70*.
For O=C(NC1=C(NC2CCS(=O)(=O)C2)C(=O)c2ccccc2C1=O)c1ccccc1 (centres undefined) the results were FLuc act counter 1, MIN6 prolif -6, FLuc inh counter 0, PPC-1+TRAIL kill 23, hiPSC survival -4 and TRAIL sens C8 52*.
For COc1ccc2c(c1)C1OCCC1C(c1ccco1)N2 (centres undefined) the results were MIN6 prolif -6, hiPSC survival -1 and TRAIL sens C8 83*.
For NNc1nc(-c2ccccc2)nc2sc3c(c12)CCCC3 the results were FLuc act counter 0.2, MIN6 prolif -5, FLuc inh counter 84*, PPC-1+TRAIL kill 21, hiPSC survival -2 and TRAIL sens C8 64*.
O=C(CCl)Nc1ncc(S(=O)(=O)c2ccc([N+](=O)[O-])cc2)s1 was read as MIN6 prolif -7, hiPSC survival 4 and TRAIL sens C8 51*.
CC(=O)c1cccc(N/C=C\C(=O)c2ccc(C)cc2)c1 was read as FLuc act counter 0.1, FLuc inh counter 91*, PPC-1+TRAIL kill 62*, hiPSC survival -3 and TRAIL sens C8 52*.
`CCOC(=O)C1CCN(c2c(N3CCCCCC3)c(=O)c2=O)CC1` gave FLuc act counter 1, MIN6 prolif -4, FLuc inh counter 4, PPC-1+TRAIL kill 15, hiPSC survival 0 and TRAIL sens C8 5.
For O=C1C(C=NCc2cccnc2)=C(O)c2ccccc21 the results were FLuc act counter 0.3, FLuc inh counter 68*, PPC-1+TRAIL kill -7, hiPSC survival -2 and TRAIL sens C8 24.
